Data reported in ChEMBL document CHEMBL1926570, “Ultrasound mediated catalyst free synthesis of 6H-1-benzopyrano[4,3-b]quinolin-6-ones leading to novel quinoline derivatives: their evaluation as potential anti-cancer agents” (Bioorg Med Chem, 2012).

Assays:
COLO 205 = assay: Cytotoxicity against human COLO205 cells after 24 hrs by MTT assay; type: functional, cell-based; details: COLO 205, 24 h
Summary of the method: (§1)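 Cells obtained from National Center for Cell Sciences, Pune, and grown in RPMI-1640 with 10% heat-inactivated FBS, penicillin/streptomycin and 2 mM glutamine at 37 °C, 5% CO₂. Seeded at 5 × 10³ cells/well and treated with or without compound at 1 and 10 for 24 h. MTT (5 mg/ml in PBS) was added for 2 h at 37 °C, then DMSO, and absorbance read at 570 nm. Triplicate wells per point; IC50 is 50% growth inhibition relative to untreated cells.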

K562 = assay: Cytotoxicity against human K562 cells after 24 hrs by MTT assay; type: functional, cell-based; details: K562, 24 h; summary of the method: as §1
MDA-MB-231 = assay: Cytotoxicity against human MDA-MB-231 cells after 24 hrs by MTT assay; type: functional, cell-based; details: MDA-MB-231, 24 h; summary of the method: as §1
IMR-32 = assay: Cytotoxicity against human IMR32 cells after 24 hrs by MTT assay; type: functional, cell-based; details: IMR-32, 24 h; summary of the method: as §1
[1] = target: T1, NAD-dependent protein deacetylase sirtuin-1 (Homo sapiens) (UniProt Q96EB6); assay: Inhibition of human N-terminally hexa-his-tagged SIRT1 expressed in Escherichia coli BL21 (DE3) at 10 uM after 15 mins by […]
T1 sequence (whole entry): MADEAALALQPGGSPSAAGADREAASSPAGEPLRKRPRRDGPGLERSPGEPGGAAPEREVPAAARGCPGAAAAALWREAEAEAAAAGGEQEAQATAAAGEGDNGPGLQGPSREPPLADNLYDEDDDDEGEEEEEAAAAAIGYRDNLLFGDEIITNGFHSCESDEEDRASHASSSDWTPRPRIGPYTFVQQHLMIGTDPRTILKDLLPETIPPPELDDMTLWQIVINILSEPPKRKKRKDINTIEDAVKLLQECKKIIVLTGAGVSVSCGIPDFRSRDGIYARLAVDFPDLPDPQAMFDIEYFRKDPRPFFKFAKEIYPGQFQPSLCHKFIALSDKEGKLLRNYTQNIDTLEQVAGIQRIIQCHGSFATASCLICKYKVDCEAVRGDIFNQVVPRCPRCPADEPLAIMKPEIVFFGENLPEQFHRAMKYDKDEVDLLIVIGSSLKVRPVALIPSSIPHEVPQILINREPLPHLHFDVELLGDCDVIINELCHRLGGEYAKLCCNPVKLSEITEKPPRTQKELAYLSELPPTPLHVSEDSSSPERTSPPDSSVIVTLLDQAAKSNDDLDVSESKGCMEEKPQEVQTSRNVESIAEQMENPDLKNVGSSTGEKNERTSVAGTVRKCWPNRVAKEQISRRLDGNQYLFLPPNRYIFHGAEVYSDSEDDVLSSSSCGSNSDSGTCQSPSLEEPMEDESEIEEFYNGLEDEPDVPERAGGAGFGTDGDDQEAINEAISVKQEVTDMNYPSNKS
Summary of the method: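 Commercial SIRT1 fluorescence kit using bacterially purified human Sirt1, fluorophore-labelled substrate peptide (25) and NAD⁺ (25), with or without compound at 10, for 15 min at 37 °C. Stop solution was then added for 45 min at room temperature. Fluorescence read at Ex 360/Em 450 nm. The no-enzyme blank and the compound autofluorescence (no-enzyme) control were subtracted.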

Row | inhibition [1] | Compound | IC50 (COLO 205) | IC50 (K562) | IC50 (MDA-MB-231) | IC50 (IMR-32)
1 |  | O=c1oc2ccccc2c2nc3ccc(F)cc3cc12 | 17 µM | 37 µM | 11 µM | 43 µM
2 |  | Cc1ccc2nc3c(cc2c1)c(=O)oc1ccccc13 | 29 µM | 23 µM | 12 µM | 33 µM
3 | 59% | NCc1cc2ccccc2nc1-c1ccccc1O | 32 µM | 23 µM | 19 µM | 46 µM
4 | 53% | [N-]=[N+]=NCc1cc2ccccc2nc1-c1ccccc1O | 19 µM | 11 µM | 12 µM | 24 µM
5 | 48% | O=c1oc2ccccc2c2nc3c(F)c(F)ccc3cc12 | 29 µM | 28 µM | 23 µM | 36 µM
6 | 48% | OCc1cc2cc(F)c(F)cc2nc1-c1ccccc1O | > 100 µM | 12 µM | > 100 µM | 63 µM
7 |  | Cc1ccc2nc(-c3ccccc3O)c(CO)cc2c1 | > 100 µM | 12 µM | > 100 µM | > 100 µM
8 |  | O=c1oc2ccccc2c2nc3ccc(Cl)cc3cc12 | 16 µM | 32 µM | 14 µM | 46 µM
9 |  | COc1ccc2nc3c(cc2c1)c(=O)oc1ccccc13 | 41 µM | 39 µM | 9 µM | 36 µM
10 |  | O=c1oc2ccccc2c2nc3cc(Br)ccc3cc12 | 38 µM | 23 µM | 19 µM | 23 µM
11 |  | OCc1cc2ccccc2nc1-c1ccccc1O | 40 µM | 74 µM | > 100 µM | > 100 µM
12 |  | O=c1oc2ccccc2c2nc3cc(F)c(F)cc3cc12 | 11 µM | 41 µM | 8 µM | 25 µM
13 |  | O=c1oc2ccccc2c2nc3cc(F)ccc3cc12 | 21 µM | 35 µM | 29 µM | 41 µM
14 | 61% | NS(=O)(=O)c1cc(C(=O)O)cc([N+](=O)[O-])c1NCc1cc2ccccc2nc1-c1ccccc1O | 19 µM | 10 µM | 8 µM | 18 µM
15 |  | COc1ccc2c(c1)[nH]c1c(C)nccc12 [HARMINE] | 46 µM | 45 µM | 54 µM | 68 µM
16 |  | OCc1cc2cc(Cl)ccc2nc1-c1ccccc1O | 24 µM | 11 µM | > 100 µM | 65 µM
17 |  | COc1cccc2cc3c(=O)oc4ccccc4c3nc12 | 24 µM | 35 µM | 16 µM | 46 µM
18 | 62% | CS(=O)(=O)N(Cc1cn(Cc2cc3ccccc3nc2-c2ccccc2O)nn1)c1ccccc1I | 12 µM | 13 µM | 8 µM | 38 µM
19 |  | O=c1oc2ccccc2c2nc3ccccc3cc12 | 18 µM | 43 µM | 12 µM | 28 µM
